Source: ChEMBL document CHEMBL1687827, “Profiling the Aspergillus fumigatus proteome in response to caspofungin” (2011)
Calls of active or inactive are those of the source. The calls are words filed in the database; no cut-off is given here.

Assays:
Aspergillus fumigatus [1] = assay: Induction of change in Ribosomal protein S5 protein level in iTRAQ114 labelled cell wall fraction of drug-resistant Aspergillus fumigatus EMFR-S678P at 0.12 ug/ml after 24 hrs in YPD medium by MS (MS/MS) analysis relative to control; type: functional, organism-based
Outline: (§1)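 Conidia at 1 × 10⁵/ml were grown at 37°C, shaking at 225 rpm, in YPD with or without 0.12 μg/ml caspofungin for 24 or 48 h. The culture filtrate was kept as the secreted fraction. Mycelia were lysed by French press in HEPES/glycerol/EDTA/PMSF/DTT buffer, and the 5,000 × g pellet was washed to give CW/PM. Proteins were reduced, alkylated and trypsin-digested at 37°C overnight, then iTRAQ-labelled and run by 2D LC-MS/MS. Ratios are the median of unique-peptide ratios, median-normalized, versus the no-drug control.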

Aspergillus fumigatus [2] = assay: Induction of change in ribosomal protein L26 protein level in iTRAQ-116 labelled secreted fraction of drug-resistant Aspergillus fumigatus EMFR-S678P at 0.12 ug/ml after 48 hrs in YPD medium by MS (MS/MS) analysis relative to control; type: functional, organism-based; outline: as §1
Aspergillus fumigatus [3] = assay: Induction of change in 60S acidic ribosomal protein P2 gene expression in drug-susceptible Aspergillus fumigatus KU80 delta-akuB at 0.12 ug/ml after 24 hrs in YPD medium by microarray analysis relative to control; type: functional
Outline: (§2)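 Mycelia grown in YPD ± 0.12 μg/ml caspofungin (1 × 10⁵ conidia/ml, 37°C, shaking) and harvested at 24 or 48 h. Total RNA extracted, DNase-treated and quality-checked; 2 μg labelled per TIGR SOP M007 and hybridized to whole-genome arrays. Three independent experiments with dye flip (6 replicates); drug vs untreated fold change.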

Aspergillus fumigatus [4] = assay: Induction of change in allergen Asp F4 protein level in iTRAQ-116 labelled secreted fraction of drug-susceptible Aspergillus fumigatus KU80 delta-akuB at 0.12 ug/ml after 48 hrs in YPD medium by MS (MS/MS) analysis relative to control; type: functional
Outline: (§3)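 Conidia at 1 × 10⁵/ml grown shaking at 37°C in YPD with or without 0.12 μg/ml caspofungin; mycelia filtered at 24 or 48 h. Secreted fraction taken from the filtrate; cell wall/plasma membrane pellet recovered after French-press lysis and a 5,000 × g spin. Proteins trypsin-digested and iTRAQ-labelled, drug vs no-drug channels at each time, then 2D LC-MS/MS. Protein ratio is the median of ratios from uniquely assigned peptides after median normalization.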

Aspergillus fumigatus [5] = assay: Induction of change in carbonic anhydrase family gene expression in drug-susceptible Aspergillus fumigatus KU80 delta-akuB at 0.12 ug/ml after 24 hrs in YPD medium by microarray analysis relative to control; type: functional; outline: as §2
Aspergillus fumigatus [6] = assay: Induction of change in 37S ribosomal protein S24 protein level in iTRAQ-118 labelled cell wall fraction of drug-resistant Aspergillus fumigatus EMFR-S678P at 0.12 ug/ml after 24 hrs in YPD medium by MS (MS/MS) analysis relative to control; type: functional, organism-based; outline: as §1
Aspergillus fumigatus [7] = assay: Induction of change in choline oxidase (CodA), putative protein level in iTRAQ-116 labelled secreted fraction of drug-susceptible Aspergillus fumigatus KU80 delta-akuB at 0.12 ug/ml after 48 hrs in YPD medium by MS (MS/MS) analysis relative to control; type: functional; outline: as §3
Aspergillus fumigatus [8] = assay: Induction of change in 60S ribosomal protein L7 protein level in iTRAQ114 labelled cell wall fraction of drug-susceptible Aspergillus fumigatus KU80 delta-akuB at 0.12 ug/ml after 24 hrs in YPD medium by MS (MS/MS) analysis relative to control; type: functional; outline: as §3
Aspergillus fumigatus [9] = assay: Induction of change in transcriptional repressor TupA/RocA, putative protein level in iTRAQ-118 labelled cell wall fraction of drug-resistant Aspergillus fumigatus EMFR-S678P at 0.12 ug/ml after 24 hrs in YPD medium by MS (MS/MS) analysis relative to control; type: functional; outline: as §1
Aspergillus fumigatus [10] = assay: Induction of change in 60s ribosomal protein L24, putative gene expression in drug-susceptible Aspergillus fumigatus KU80 delta-akuB at 0.12 ug/ml after 24 hrs in YPD medium by microarray analysis relative to control; type: functional; outline: as §2
Aspergillus fumigatus [11] = assay: Induction of change in cytochrome c oxidase polypeptide vib protein level in iTRAQ-118 labelled cell wall fraction of drug-resistant Aspergillus fumigatus EMFR-S678P at 0.12 ug/ml after 24 hrs in YPD medium by MS (MS/MS) analysis relative to control; type: functional, organism-based; outline: as §1
Aspergillus fumigatus [12] = assay: Induction of change in allergen Asp F4 protein level in iTRAQ-118 labelled cell wall fraction of drug-resistant Aspergillus fumigatus EMFR-S678P at 0.12 ug/ml after 24 hrs in YPD medium by MS (MS/MS) analysis relative to control; type: functional; outline: as §1
Aspergillus fumigatus [13] = assay: Induction of change in hypothetical gene locus AFUA_6G06840 expression in drug-susceptible Aspergillus fumigatus KU80 delta-akuB at 0.12 ug/ml after 48 hrs in YPD medium by microarray analysis relative to control; type: functional
Outline: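 Mycelia grown from 1 × 10⁵ conidia/ml in YPD at 37°C, 225 rpm, with or without 0.12 μg/ml caspofungin. Total RNA extracted, DNase-treated; 2 μg labelled per TIGR SOP M007 for whole-genome array hybridization. Three independent experiments with dye flip (6 replicates); >2-fold change deemed significant.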

Aspergillus fumigatus [14] = assay: Antifungal activity against drug-susceptible Aspergillus fumigatus KU80 delta-akuB assessed as change in hyphal morphology by RPMI medium; type: functional; conditions: read-out: MEC
Outline: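 CLSI M38-A2 broth microdilution, run in triplicate in RPMI or YPD medium as the line specifies. Caspofungin was dissolved in sterile water. The minimum effective concentration (MEC) was the lowest concentration giving a significant change in hyphal morphology visible to the eye.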

Aspergillus fumigatus [15] = assay: Induction of change in allergen Asp F3 protein level in iTRAQ-116 labelled secreted fraction of drug-resistant Aspergillus fumigatus EMFR-S678P at 0.12 ug/ml after 48 hrs in YPD medium by MS (MS/MS) analysis relative to control; type: functional; outline: as §1

`CC[C@H](C)C[C@H](C)CCCCCCCCC(=O)N[C@H]1C[C@@H](O)[C@@H](NCCN)NC(=O)[C@@H]2[C@@H](O)CCN2C(=O)[C@H]([C@H](O)CCN)NC(=O)[C@H]([C@H](O)[C@@H](O)c2ccc(O)cc2)NC(=O)[C@@H]2C[C@@H](O)CN2C(=O)[C@H]([C@@H](C)O)NC1=O` [CASPOFUNGIN] was tested, and the Activity (Aspergillus fumigatus [1]) was “inactive”, the Activity (Aspergillus fumigatus [2]) was “inactive” and the “fold change (FC)” value (Aspergillus fumigatus [3]) was 4.3. For the same compound, the “fold change (FC)” value (Aspergillus fumigatus [4]) was -7, the “fold change (FC)” value (Aspergillus fumigatus [5]) was -6.5 and the Activity (Aspergillus fumigatus [6]) was “inactive”. The “fold change (FC)” value (Aspergillus fumigatus [7]) was -2, the “fold change (FC)” value (Aspergillus fumigatus [8]) was 2 and the “fold change (FC)” value (Aspergillus fumigatus [9]) was 1.32. For the same compound, the “fold change (FC)” value (Aspergillus fumigatus [10]) was 3.5, the Activity (Aspergillus fumigatus [11]) was “inactive” and the “fold change (FC)” value (Aspergillus fumigatus [12]) was 1.07. For the same compound, the “fold change (FC)” value (Aspergillus fumigatus [13]) was -2.1, the minimal effective concentration (Aspergillus fumigatus [14]) was 0.25 µg/mL and the “fold change (FC)” value (Aspergillus fumigatus [15]) was -1.52.
